Source: ChEMBL document CHEMBL2407024, “Antimicrobial activity of imidazo[1,5-a]quinoxaline derivatives with pyridinium moiety” (Eur J Med Chem, 2013)

Key:
Candida albicans [1] = assay: Antifungal activity against Candida albicans 885-653 measured every 24 hrs for 14 days by conventional dilution method; assay type: functional
How it was run: (§1)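 Dilution assay in Sabouraud dextrose broth, inoculum 2 × 10^3–4 cfu/ml. MIC is the lowest concentration with no visible growth after 14 days of incubation. Run alongside a positive growth control and standard drug controls. Tests in duplicate, repeated twice.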

[2] = test system: Trichophyton mentagrophytes; assay: Antifungal activity against Trichophyton mentagrophytes measured every 24 hrs for 14 days by conventional dilution method; assay type: functional; how it was run: as §1
Aspergillus niger [3] = assay: Antifungal activity against Aspergillus niger BKMF-1119 measured every 24 hrs for 14 days by conventional dilution method; assay type: functional; how it was run: as §1
Escherichia coli [4] = assay: Antibacterial activity against Escherichia coli F-50 measured every 24 hrs for 5 days by conventional dilution method; assay type: functional
How it was run: (§2)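 Broth dilution in nutrient broth, inoculum 3 × 10⁵ cfu/ml. MIC is the lowest concentration showing no growth, read visually every 24 h over 5 days. Run alongside a positive growth control and standard drug controls. Tests in duplicate, repeated twice.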

Bacillus cereus [5] = assay: Antibacterial activity against Bacillus cereus 8035 measured every 24 hrs for 5 days by conventional dilution method; assay type: functional; how it was run: as §2
Staphylococcus aureus [6] = assay: Antibacterial activity against Staphylococcus aureus 209p measured every 24 hrs for 5 days by conventional dilution method; assay type: functional; how it was run: as §2
Pseudomonas aeruginosa [7] = assay: Antibacterial activity against Pseudomonas aeruginosa 9027 measured every 24 hrs for 5 days by conventional dilution method; assay type: functional; how it was run: as §2
[8] = Acute toxicity in ip dosed mouse; assay type: organism-based; conditions: in vivo
How it was run: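 Mice; each compound given at 5 dose levels, 10 animals per dose (n = 50 per compound). Animals observed for 72 h; toxicity expressed as average lethal dose (LD50) calculated from mortality across dose groups.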

Candida albicans [9] = assay: Fungicidal activity against Candida albicans 885-653 after 6 hrs; assay type: functional; conditions: 885-653, 6 h
How it was run: (§3)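 Tubes of test compound (5 to 500 per ml, 1 mL in nutrient agar) with fungi were incubated at 26 °C for 6 h. Inocula were then prepared in Sabouraud dextrose broth and incubated at 26 °C. The fungicidal concentration is the one giving total cell death.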

[10] = test system: Trichophyton mentagrophytes; assay: Fungicidal activity against Trichophyton mentagrophytes after 6 hrs; assay type: functional; how it was run: as §3
Aspergillus niger [11] = assay: Fungicidal activity against Aspergillus niger BKMF-1119 after 6 hrs; assay type: functional; conditions: BKMF-1119, 6 h; how it was run: as §3
Pseudomonas aeruginosa [12] = assay: Bactericidal activity against Pseudomonas aeruginosa 9027 after 4 hrs; assay type: functional; conditions: Pseudomonas aeruginosa, 9027, 4 h
How it was run: (§4)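 Tubes contained 1 mL test compound in nutrient agar, 5 to 500 per ml. Bacteria in normal saline broth (3 × 10⁵ cfu/ml, 1 mL) were added and held 4 h, then transferred onto meal-peptone agar plates and incubated at 37 °C. MBC is the dilution giving total cell death.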

Escherichia coli [13] = assay: Bactericidal activity against Escherichia coli F-50 after 4 hrs; assay type: functional; conditions: F-50, 4 h; how it was run: as §4
Bacillus cereus [14] = assay: Bactericidal activity against Bacillus cereus 8035 after 4 hrs; assay type: functional; conditions: Bacillus cereus, 8035, 4 h; how it was run: as §4
Staphylococcus aureus [15] = assay: Bactericidal activity against Staphylococcus aureus 209p after 4 hrs; assay type: functional; how it was run: as §4

SMILES | MIC (Candida albicans [1]) [µg/mL] | MIC [2] [µg/mL] | MIC (Aspergillus niger [3]) [µg/mL] | MIC (Escherichia coli [4]) [µg/mL] | MIC (Bacillus cereus [5]) [µg/mL] | MIC (Staphylococcus aureus [6]) [µg/mL] | MIC (Pseudomonas aeruginosa [7]) [µg/mL] | LD50 [8] [mg/kg] | MFC (Candida albicans [9]) [µg/mL] | MFC [10] [µg/mL] | MFC (Aspergillus niger [11]) [µg/mL] | MBC (Pseudomonas aeruginosa [12]) [µg/mL] | MBC (Escherichia coli [13]) [µg/mL] | MBC (Bacillus cereus [14]) [µg/mL] | MBC (Staphylococcus aureus [15]) [µg/mL]
Cc1nc(-c2ccc[n+](Cc3ccccc3)c2)n2c1c(=O)[nH]c1ccccc12.[Cl-] | > 500 | > 500 | > 500 | > 500 | > 500 | 500 | > 500 |  |  |  |  |  |  |  | 
CCCCCC[n+]1cccc(-c2nc(-c3ccccc3)c3c(=O)[nH]c4ccccc4n23)c1.[Br-] | 250 | > 500 | > 500 | > 500 | 125 | 62.5 | > 500 | 75.8 |  |  |  |  |  |  | 
CCCCCCCCC[n+]1cccc(-c2nc(-c3ccccc3)c3c(=O)n(CCCCCC)c4ccccc4n23)c1.[Br-] | 0.97 | 250 | > 500 | 500 | 0.97 | 0.97 | > 500 | 120 | 50 | 250 | > 500 | > 500 | 500 | 50 | 5
CCCCCCCCCn1c(=O)c2c(-c3ccccc3)nc(-c3ccc[n+](CCCCCCCCC)c3)n2c2ccccc21.[Br-] | 50 | 500 | > 500 | > 500 | 6.3 | 1.5 | > 500 |  | 500 | > 500 | > 500 | > 500 | > 500 | 500 | 50
CCCC[n+]1cccc(-c2nc(-c3ccccc3)c3c(=O)[nH]c4ccccc4n23)c1.[I-] | > 500 | > 500 | > 500 | > 500 | > 500 | 500 | > 500 | 63.2 |  |  |  |  |  |  | 
CCCCCCn1c(=O)c2c(-c3ccccc3)nc(-c3ccc[n+](CCCCCC)c3)n2c2ccccc21.[I-] | 15.6 | > 500 | > 500 | 250 | 62.5 | 62.5 | 500 |  |  |  |  |  |  |  | 
CCCCCCCCCn1c(=O)c2c(-c3ccccc3)nc(-c3ccc[n+](CCCCCC)c3)n2c2ccccc21.[I-] | 25 | > 500 | > 500 | > 500 | 125 | 62.5 | > 500 |  |  |  |  |  |  |  | 
CCCCCCCCCn1c(=O)c2c(-c3ccccc3)nc(-c3ccc[n+](CCCCCCCCC)c3)n2c2ccccc21.[I-] | > 500 | > 500 | > 500 | > 500 | 7.8 | 7.8 | > 500 |  | > 500 | > 500 | > 500 | > 500 | > 500 | > 500 | 500
O=c1[nH]c2ccccc2n2c(-c3ccc[n+](CCCC[n+]4cccc(-c5nc(-c6ccccc6)c6c(=O)[nH]c7ccccc7n56)c4)c3)nc(-c3ccccc3)c12.[Br-].[Br-] | 3.9 | 250 | > 500 | > 500 | > 500 | > 500 | > 500 |  |  |  |  |  |  |  | 
O=c1[nH]c2ccccc2n2c(-c3ccc[n+](CCCCCC[n+]4cccc(-c5nc(-c6ccccc6)c6c(=O)[nH]c7ccccc7n56)c4)c3)nc(-c3ccccc3)c12.[Br-].[Br-] | > 500 | > 500 | > 500 | > 500 | > 500 | 500 | > 500 |  |  |  |  |  |  |  | 
Cl.O=c1[nH]c2ccccc2n2c(-c3cccnc3)nc(-c3ccccc3)c12 | > 500 | > 500 | > 500 | > 500 | > 500 | > 500 | > 500 |  |  |  |  |  |  |  | 
Cl.O=c1[nH]c2ccccc2n2c(-c3ccccn3)nc(-c3ccccc3)c12 | > 500 | > 500 | > 500 | > 500 | > 500 | > 500 | > 500 |  |  |  |  |  |  |  | 
O=c1[nH]c2ccccc2n2c(-c3ccc[n+](Cc4ccccc4)c3)nc(-c3ccccc3)c12.[Cl-] | 62.5 | 500 | > 500 | > 500 | 125 | 31.3 | > 500 | 65.7 |  |  |  |  |  |  | 
